Active and inactive are the calls of the source.
Columns and labels:
Mus musculus [1] = assay: Neurotoxicity in CF1 albino mouse at 10 mg/kg, ip after 0.5 hrs by rotarod test; type: toxicity, organism-based; conditions: in vivo
How it was run: (§1)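 Rotarod neurotoxicity in male CF-1 mice dosed ip as 0.5% methylcellulose suspension: mouse placed on 1 inch knurled rod rotating at 6 rpm; toxicity when the animal falls off three times within 1 min, with other signs noted. Scored as toxic/tested at 0.5 h and 4 h.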

Mus musculus [2] = assay: Neurotoxicity in CF1 albino mouse at 300 mg/kg, ip after 4 hrs by rotarod test; type: toxicity, organism-based; conditions: in vivo
How it was run: (§2)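 Rotarod neurotoxicity in male albino CF-1 mice dosed ip with compound suspended in 0.5% methylcellulose. Animal placed on a 1 inch diameter knurled plastic rod rotating at 6 rpm. Neurotoxicity scored when the animal falls off three times within 1 min. Readout is number of animals toxic/number tested at the stated time after dosing. TD50 with 95% confidence interval from the quantitative study.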

[3] = Neuroprotective activity in hippocampal slice (unknown origin) assessed as protection against kainic acid-induced cell death using propidium iodide staining; type: functional; conditions: Hippocampus
How it was run: (§3)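 Organotypic hippocampal slice cultures exposed to NMDA or kainic acid alone or with compound; propidium iodide in all wells; PI fluorescence intensity of slices, proportional to cell death, compared with excitotoxin-only slices; qualitative.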

Mus musculus [4] = assay: Neurotoxicity in ip dosed CF1 albino mouse after 0.25 hrs by rotarod test; type: toxicity, organism-based; conditions: in vivo
How it was run: as §2, with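 “dosing.” for “dosing. TD50 with 95% confidence interval from the quantitative study.”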

Mus musculus [5] = assay: Anticonvulsant activity in CF1 albino mouse assessed as protection against 6 Hz-psychomotor-induced seizure at 25 mg/kg, ip after 0.25 to 4 hrs; type: functional, organism-based
How it was run: (§4)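 Male CF-1 mice, ip suspension in 0.5% methylcellulose. Corneal stimulation 0.2 ms monopolar rectangular pulses at 6 Hz, 32 mA for 3 s via constant-current device; mice without minimal clonic phase seizure counted protected. Groups of four; read at 0.25, 0.5, 1, 2, 4 h; result as protected/tested.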

Mus musculus [6] = assay: Anticonvulsant activity in CF1 albino mouse assessed as protection against subcutaneous pentetrazole-induced seizure at 30 mg/kg, ip after 0.5 hrs; type: functional, organism-based
How it was run: (§5)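 Male CF-1 mice, ip in 0.5% methylcellulose; pentetrazole at CD97 (85 mg/kg) injected subcutaneously in a loose fold of neck skin. Observed 30 min; absence of even a threshold seizure (single clonic spasm lasting at least 5 s) counted as protection. Scored protected/tested, or ED50.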

Mus musculus [7] = assay: Neurotoxicity in CF1 albino mouse at 3 mg/kg, ip after 0.5 hrs by rotarod test; type: toxicity, organism-based; conditions: in vivo; how it was run: as §2
Mus musculus [8] = assay: Neurotoxicity in CF1 albino mouse at 50 mg/kg, ip after 0.5 hrs by rotarod test; type: toxicity, organism-based; conditions: in vivo; how it was run: as §2
[9] = Neuroprotective activity in hippocampal slice (unknown origin) assessed as protection against NMDA-induced cell death using propidium iodide staining; type: functional; conditions: Hippocampus; how it was run: as §3
Mus musculus [10] = assay: Analgesic activity in mouse assessed as inhibition of formalin-induced paw licking behavior at 13 mg/kg, ip after 0.25 hrs; type: functional, organism-based
How it was run: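 Male albino mice, ip in 0.5% methylcellulose; 0.5% formalin injected sub-dermally into right hindpaw plantar surface 0.25 h after dosing. Paw licking observed for the first 2 min of each 5-min epoch up to 40 min after dosing; cumulative licking duration compared with vehicle-pretreated group, acute and inflammatory phases.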

Mus musculus [11] = assay: Neurotoxicity in CF1 albino mouse at 100 mg/kg, ip after 4 hrs by rotarod test; type: toxicity, organism-based; conditions: in vivo; how it was run: as §2
Mus musculus [12] = assay: Anticonvulsant activity in CF1 albino mouse assessed as protection against subcutaneous pentetrazole-induced seizure at 30 mg/kg, ip after 4 hrs; type: functional, organism-based; how it was run: as §5
Mus musculus [13] = assay: Neurotoxicity in CF1 albino mouse at 30 mg/kg, ip after 4 hrs by rotarod test; type: toxicity, organism-based; conditions: in vivo; how it was run: as §2
Mus musculus [14] = assay: Anticonvulsant activity in CF1 albino mouse assessed as protection against 6 Hz-psychomotor-induced seizure at 50 mg/kg, ip after 2 hrs; type: functional, organism-based; how it was run: as §4
Mus musculus [15] = assay: Anticonvulsant activity in ip dosed CF1 albino mouse assessed as protection against maximal electroshock-induced seizure after 0.5 hrs; type: functional
How it was run: (§6)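 Male CF-1 mice dosed ip as suspension in 0.5% methylcellulose. Corneal electrodes deliver 60 Hz alternating current, 50 mA for […], after a drop of 0.5% tetracaine HCl in 0.9% NaCl per eye. Protection means abolition of hindlimb tonic extension; scored as protected/tested, or ED50 with 95% confidence interval.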

Mus musculus [16] = assay: Neurotoxicity in CF1 albino mouse at 50 mg/kg, ip after 4 hrs by rotarod test; type: toxicity, organism-based; conditions: in vivo; how it was run: as §2
Mus musculus [17] = assay: Anticonvulsant activity in ip dosed CF1 albino mouse assessed as protection against subcutaneous pentetrazole-induced seizure after 0.5 hrs; type: functional; how it was run: as §5
Mus musculus [18] = assay: Anticonvulsant activity in CF1 albino mouse assessed as protection against 6 Hz-psychomotor-induced seizure at 50 mg/kg, ip after 1 hr; type: functional, organism-based; how it was run: as §4
Mus musculus [19] = assay: Neurotoxicity in CF1 albino mouse at 50 mg/kg, ip after 2 hrs by rotarod test; type: toxicity, organism-based; conditions: in vivo; how it was run: as §2
Mus musculus [20] = assay: Anticonvulsant activity in CF1 albino mouse assessed as protection against maximal electroshock-induced seizure at 30 mg/kg, ip after 0.5 hrs; type: functional, organism-based; how it was run: as §6
Mus musculus [21] = assay: Anticonvulsant activity in CF1 albino mouse assessed as protection against maximal electroshock-induced seizure at 10 mg/kg, ip after 0.5 hrs; type: functional, organism-based; how it was run: as §6
Mus musculus [22] = assay: Anticonvulsant activity in CF1 albino mouse assessed as protection against 6 Hz-psychomotor-induced seizure at 50 mg/kg, ip after 4 hrs; type: functional, organism-based; how it was run: as §4
Histamine H3 receptor = Histamine H3 receptor (Homo sapiens, UniProt Q9Y5N1); assay: Displacement of [3H]-Nalpha-methylhistamine from human recombinant histamine H3 receptor expressed in HEK293 cells after 90 mins; type: cell-based
Sequence of Histamine H3 receptor (Q9Y5N1 whole entry): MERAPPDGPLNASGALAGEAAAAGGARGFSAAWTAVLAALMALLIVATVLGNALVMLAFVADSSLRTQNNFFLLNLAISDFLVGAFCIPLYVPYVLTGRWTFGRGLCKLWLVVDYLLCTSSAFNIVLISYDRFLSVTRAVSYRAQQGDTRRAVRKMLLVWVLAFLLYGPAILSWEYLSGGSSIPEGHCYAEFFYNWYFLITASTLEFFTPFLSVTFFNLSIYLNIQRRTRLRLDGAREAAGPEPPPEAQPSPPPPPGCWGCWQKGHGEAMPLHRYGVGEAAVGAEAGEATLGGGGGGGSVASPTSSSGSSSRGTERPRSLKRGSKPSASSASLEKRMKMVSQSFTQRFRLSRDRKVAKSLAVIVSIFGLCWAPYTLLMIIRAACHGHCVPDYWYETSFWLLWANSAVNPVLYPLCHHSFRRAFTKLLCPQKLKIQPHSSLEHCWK

Mus musculus [23] = assay: Neurotoxicity in CF1 albino mouse assessed as death at 100 mg/kg, ip after 0.5 hrs by rotarod test; type: toxicity, organism-based; conditions: in vivo
How it was run: (§7)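 Male albino CF-1 mice dosed ip with compound suspended in 0.5% methylcellulose, then placed on a 1-inch knurled plastic rod turning at 6 rpm. A fall three times within 1 min counted as neurotoxicity. Observations were made at 0.5 h and 4 h after dosing. Result given as animals showing toxicity per animals tested, with the kind of toxicity recorded.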

Mus musculus [24] = assay: Neurotoxicity in CF1 albino mouse assessed as death at 300 mg/kg, ip after 0.5 hrs by rotarod test; type: toxicity, organism-based; conditions: in vivo; how it was run: as §7
Mus musculus [25] = assay: Anticonvulsant activity in CF1 albino mouse assessed as protection against maximal electroshock-induced seizure at 30 mg/kg, ip after 4 hrs; type: functional, organism-based; how it was run: as §6
Mus musculus [26] = assay: Protective index, ratio of TD50 for ip dosed CF1 albino mouse to ED50 for ip dosed CF1 albino mouse assessed as protection against maximal electroshock-induced seizure after 0.5 hrs; type: functional
How it was run: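 PI = TD50/ED50. Male CF-1 mice or male Sprague–Dawley rats given compound ip as 0.5% methylcellulose suspension. MES: 60 Hz corneal current, 50 mA mice or 150 mA rats, for […] after tetracaine eye drops; protection is abolition of hindlimb tonic extension.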

Rattus norvegicus [27] = assay: Anticonvulsant activity in Sprague-Dawley rat assessed as protection against maximal electroshock-induced seizure at 30 mg/kg, po; type: functional
Rattus norvegicus [28] = assay: Anticonvulsant activity in Sprague-Dawley rat assessed as protection against pilocarpine-induced convulsive status epilepticus at 65 mg/kg, ip; type: functional, organism-based
How it was run: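 Male Sprague Dawley rats (150–180 g) dosed ip, pilocarpine 50 mg/kg ip given; compound dosed immediately at first behavioral Stage 3 seizure or 30 min later. Number protected from Racine Stage 3 or greater seizures recorded.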

Mus musculus [29] = assay: Neurotoxicity in CF1 albino mouse at 30 mg/kg, ip after 0.5 hrs by rotarod test; type: toxicity, organism-based; conditions: in vivo; how it was run: as §2
Mus musculus [30] = assay: Neurotoxicity in CF1 albino mouse at 25 mg/kg, ip after 0.25 to 4 hrs by rotarod test; type: toxicity, organism-based; conditions: in vivo; how it was run: as §2
Mus musculus [31] = assay: Anticonvulsant activity in CF1 albino mouse assessed as protection against maximal electroshock-induced seizure at 3 mg/kg, ip after 0.5 hrs; type: functional, organism-based; how it was run: as §6
Mus musculus [32] = assay: Anticonvulsant activity in CF1 albino mouse assessed as protection against maximal electroshock-induced seizure at 100 mg/kg, ip after 4 hrs; type: functional, organism-based; how it was run: as §6
Rattus norvegicus [33] = assay: Neurotoxicity in Sprague-Dawley rat at 30 mg/kg, po by rotarod test; type: toxicity, organism-based; conditions: in vivo
How it was run: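 Oral dosing in male Sprague–Dawley rats, compound as a suspension in 0.5% methylcellulose. Rotarod neurotoxicity on a 1 inch knurled rod turning at 6 rpm, with three falls in 1 min scored as toxic. Reported as toxic/tested.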

Mus musculus [34] = assay: Neurotoxicity in CF1 albino mouse assessed as unable to grasp rotarod, diarrhea and clonic seizure at 100 mg/kg, ip after 0.5 hrs by rotarod test; type: toxicity, organism-based; conditions: in vivo; how it was run: as §1
Mus musculus [35] = assay: Anticonvulsant activity in CF1 albino mouse assessed as protection against subcutaneous pentetrazole-induced seizure at 100 mg/kg, ip after 4 hrs; type: functional, organism-based; how it was run: as §5
Mus musculus [36] = assay: Anticonvulsant activity in CF1 albino mouse assessed as protection against maximal electroshock-induced seizure at 100 mg/kg, ip after 0.5 hrs; type: functional, organism-based; how it was run: as §6
Mus musculus [37] = assay: Anticonvulsant activity in CF1 albino mouse assessed as protection against subcutaneous pentetrazole-induced seizure at 100 mg/kg, ip after 0.5 hrs; type: functional, organism-based; how it was run: as §5

SMILES | Activity (Mus musculus [1]) | Activity (Mus musculus [2]) | Activity (Mus musculus [6]) | Activity (Mus musculus [7]) | Activity (Mus musculus [11]) | Activity (Mus musculus [12]) | Activity (Mus musculus [13]) | Activity (Mus musculus [20]) | Activity (Mus musculus [21]) | Ki (Histamine H3 receptor) | Activity (Mus musculus [24]) | Activity (Mus musculus [25]) | Activity (Rattus norvegicus [27]) | Activity (Mus musculus [29]) | Activity (Mus musculus [31]) | further results
CC1CCN(CCCCCCOc2ccc(Cl)cc2)CC1.O=C(O)C(=O)O | Non-toxic | Non-toxic | inactive | Non-toxic | Non-toxic | inactive | Non-toxic | Active | Active | 0.189 µM | Toxic | Active | 25% | Non-toxic | inactive | Activity [3]: inactive; TD50 (median neurotoxic dose) (Mus musculus [4]): 40.77 mg/kg; Activity (Mus musculus [5]): inactive; Activity (Mus musculus [8]): Non-toxic; Activity [9]: inactive; Activity (Mus musculus [10]): inactive; Activity (Mus musculus [14]): inactive; ED50 (Mus musculus [15]): 13 mg/kg; Activity (Mus musculus [16]): Non-toxic; ED50 (Mus musculus [17]): > 30 mg/kg; Activity (Mus musculus [18]): inactive; Activity (Mus musculus [19]): Non-toxic; Activity (Mus musculus [22]): inactive; Activity (Mus musculus [23]): Toxic; Ratio TD50/ED50 (Mus musculus [26]): 3.1; Activity (Rattus norvegicus [28]): Active; Activity (Mus musculus [30]): Toxic
CC1CCN(CCCCCCCOc2ccc(Cl)cc2)CC1.O=C(O)C(=O)O | Non-toxic | Non-toxic | inactive | Non-toxic | Non-toxic | inactive | Non-toxic | Active | inactive | 0.467 µM | Toxic | inactive | inactive | Non-toxic | inactive | Activity (Mus musculus [32]): Active; Activity (Rattus norvegicus [33]): Non-toxic; Activity (Mus musculus [34]): Toxic; Activity (Mus musculus [35]): inactive; Activity (Mus musculus [36]): Active; Activity (Mus musculus [37]): inactive

— ChEMBL document CHEMBL3745596, “Chlorophenoxy aminoalkyl derivatives as histamine H(3)R ligands and antiseizure agents” (Bioorg Med Chem, 2016)
